Measured values: ChEMBL document CHEMBL1132560, “N-Substituted 2-(2,6-dinitrophenylamino)propanamides: novel prodrugs that release a primary amine via nitroreduction and intramolecular cyclization” (J Med Chem, 1999)
pIC50: −log10 of the molar value.

Columns and labels:
[1] = 4-methoxyaniline yield was measured from 8 fold reduced forms of compound at pH 7.4
Method in brief: (§1)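 Anaerobic aqueous solutions with 0.5 M 2-propanol were γ-irradiated to deliver a set number of molar equiv of reducing species (e⁻aq, (CH₃)₂C•OH), at room temperature. pH 7.4 runs used 0.01 M phosphate, pH 4.0 runs 0.01 M formate. […] Released 4-methoxyaniline was quantified by C-18 HPLC with diode-array detection.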

[2] = 4-methoxyaniline yield was measured from 4 fold reduced forms of compound at pH 7.4; method in brief: as §1
[3] = 4-methoxyaniline yield was measured from 8 fold reduced forms of compound at 4; method in brief: as §1
[4] = 4-methoxyaniline yield was measured from 4 fold reduced forms of compound at 4; method in brief: as §1
[5] = test system: CHO-AA8; experiment: Cytotoxicity on AA8 cell growth (reduce cell number by 50%).; format: functional, cell-based; details: Cricetulus griseus
Method in brief: (§2)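 Cells in αMEM with 5% FBS plus penicillin/streptomycin were seeded per well at 200 (AA8), 300 (UV4), 75 (EMT6) or 600 (SKOV3) cells and grown 24 h. Drugs came from DMSO stocks (final DMSO <1%), pH 7.4. Exposure was aerobic for 4 h, followed by washing, 4–5 days further growth and methylene blue staining. IC₅₀ was set as 50% growth inhibition relative to same-plate controls. Mean ± SEM of 3–5 experiments.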

[6] = test system: EMT6; experiment: Cytotoxicity on EMT6 cell growth (reduce cell number by 50%).; format: functional, cell-based; details: Mus musculus; method in brief: as §2
[7] = test system: SK-OV-3; experiment: Cytotoxicity on SKOV3 cell growth (reduce cell number by 50%).; format: functional, cell-based; details: Homo sapiens; method in brief: as §2
[8] = test system: UV4; experiment: Compound concentration to reduce plating efficiency of UV4 cells to 10% controls under aerobic conditions of 20% oxygen to that under […]; format: functional
Method in brief: (§3)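 UV4 cells were grown to early plateau phase in spinner flasks and resuspended in fresh medium. Cells and drug in medium were pre-gassed for 1 h with 5% CO₂ in air (20% O₂) or in N₂. Cells at 10⁶/mL were then exposed for 1 h with continuous gassing and assayed clonogenically. C₁₀ is the concentration giving 10% surviving fraction; hypoxic selectivity is the ratio of aerobic to N₂ C₁₀. Mean ± SEM of 3 experiments.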

[9] = test system: UV4; experiment: Compound's concentration to reduce plating efficiency of UV4 cells to 10% controls under aerobic conditions of 20% oxygen; format: functional; method in brief: as §3
[10] = test system: UV4; experiment: Cytotoxicity on UV4 cell growth (reduce cell number by 50%).; format: functional, cell-based; details: Cricetulus griseus; method in brief: as §2
[11] = 4-methoxyaniline yield was measured from 8 fold reduced forms of compound at pH 4; method in brief: as §1
[12] = 4-methoxyaniline yield was measured from 4 fold reduced forms of compound at pH 4; method in brief: as §1

COc1ccc(NC(=O)C(C)(C)Nc2c([N+](=O)[O-])cc(C(=O)NCCO)cc2[N+](=O)[O-])cc1
Release [1]: 90%
Release [2]: 90%

COc1ccc(NC(=O)C(C)Nc2c([N+](=O)[O-])cc(C(=O)NCCO)cc2[N+](=O)[O-])cc1 (stereo unspecified)
Release [3]: 97%
Release [1]: 77%
Release [2]: 77%
Release [4]: 97%

COc1cc2cc(C(=O)N3CC(CCl)c4c3cc(NC(=O)C(C)Nc3c([N+](=O)[O-])cc(C(=O)NCCN(C)C)cc3[N+](=O)[O-])c3ccccc43)[nH]c2c(OC)c1OC (stereo unspecified)
pIC50 [5]: 7.02
pIC50 [6]: 7.39
pIC50 [7]: 7.06
C10 [8]: 1.8 air/N2
C10 [9]: 490 nM
pIC50 [10]: 7.28

COc1ccc(NC(=O)C(C)Nc2c([N+](=O)[O-])cc(C(=O)NCCN(C)C)cc2[N+](=O)[O-])cc1 (stereo unspecified)
Release [1]: 89%
Release [2]: 89%

CC(Nc1c([N+](=O)[O-])cc(C(=O)NCCN(C)C)cc1[N+](=O)[O-])C(=O)Nc1ccc(N(CCCl)CCCl)cc1 (stereo unspecified)
pIC50 [5]: 4.98
pIC50 [6]: 5.89
pIC50 [7]: 5.89
C10 [8]: 1.3 air/N2
C10 [9]: 2100 nM
pIC50 [10]: 5.52

COc1ccc(NC(=O)CNc2c([N+](=O)[O-])cc(C(=O)NCCO)cc2[N+](=O)[O-])cc1
Release [11]: 83%
Release [1]: 69%
Release [2]: 69%
Release [12]: 83%

COc1ccc(NC(=O)C(C)N(C)c2c([N+](=O)[O-])cc(C(=O)NCCO)cc2[N+](=O)[O-])cc1 (stereo unspecified)
Release [11]: 94%
Release [12]: 80%

COc1ccc(NC(=O)CN(C)c2c([N+](=O)[O-])cc(C(=O)NCCO)cc2[N+](=O)[O-])cc1
Release [11]: 100%
Release [12]: 80%

COc1cc2cc(C(=O)N3CC(CCl)c4c3cc(N)c3ccccc43)[nH]c2c(OC)c1OC (stereo unspecified)
pIC50 [5]: 9.34
pIC50 [6]: 9.57
pIC50 [7]: 9.00
C10 [8]: 1.1 air/N2
C10 [9]: 3.4 nM
pIC50 [10]: 9.54

COc1ccc(NC(=O)C(C)Nc2c([N+](=O)[O-])cc(C(=O)NCC(O)CO)cc2[N+](=O)[O-])cc1 (stereo unspecified)
Release [1]: 92%
Release [2]: 92%
